Experimental data as given in ChEMBL document CHEMBL1129987, “Structure-based design of nonpeptidic HIV protease inhibitors: the sulfonamide-substituted cyclooctylpyramones” (J Med Chem, 1997).

Key:
[1] = Apparent volume of distribution was obtained after intravenous administration of 5.1 mg/kg of drug in male Dawley rats; type: ADME, organism-based; set-up: dose 5.1 mg/kg, route intravenous; settings: Sprague-Dawley, rat, in vivo, read-out: Vss
[2] = Oral bioavailability in rat (Sprague-Dawley) (male) (dose 5 mg/kg); type: ADME, organism-based; settings: in vivo
[3] = Half-life was measured after intravenous administration of 5.1 mg/kg of drug in male Dawley rats; type: ADME, organism-based; set-up: dose 5.1 mg/kg, route intravenous; settings: Sprague-Dawley, rat, in vivo
[4] = Total plasma clearance value was obtained after intravenous administration of 5.1 mg/kg of drug in male Dawley rats; type: ADME, organism-based; set-up: dose 5.1 mg/kg, route intravenous; settings: Sprague-Dawley, rat
[5] = Maximum concentration was measured after peroral administration of 5.0 mg/kg of drug in male Dawley rats; type: ADME, organism-based; set-up: dose 5 mg/kg, route oral; settings: Sprague-Dawley, rat, in vivo, po
[6] = system: Human immunodeficiency virus 1; test: Antiviral activity in HIV-1 infected H9 cells; type: functional; settings: Human immunodeficiency virus 1, H9; read-out: ED50 (the source's name)
Summary of the method: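 H9 cells infected with HIV-1 IIIB at MOI about 0.005, spun down (200g, 10 min), resuspended at 8 × 10^5 cells/mL in RPMI Complete and mixed with compound; final DMSO 0.1%, triplicate per concentration. After 5 days at 37 °C in 5% CO2, supernatant p24 antigen was measured by ELISA. ED50 is the drug amount that reduces p24 by 50% versus DMSO drug-free controls.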

[7] = Median cell culture toxic dose was evaluated against H9 cell line; type: ADME, cell-based; settings: human, H9 cells; read-out: CCTD50
[8] = Maximum time taken by the drug to reach peak concentration after peroral administration of 5.0 mg/kg of drug in male Dawley rats; type: ADME, organism-based; set-up: dose 5 mg/kg, route oral; settings: Sprague-Dawley, rat, in vivo, po
[9] = Maximum concentration was measured after peroral administration of 5.2 mg/kg of drug in male Dawley rats; type: ADME, organism-based; set-up: dose 5.2 mg/kg, route oral; settings: Sprague-Dawley, rat, in vivo, po
Rattus norvegicus [10] = test: (§1) Half-life was measured after intravenous administration of […] mg/kg of drug in male Dawley rats; type: ADME, organism-based; settings: in vivo, 2.8 mg/kg
[11] = biological target: Human immunodeficiency virus type 1 protease (Human immunodeficiency virus 1, UniProt Q72874); test: Binding affinity against HIV-1 protease
[12] = Maximum time taken by the drug to reach peak concentration after peroral administration of 5.2 mg/kg of drug in male Dawley rats; type: ADME, organism-based; set-up: dose 5.2 mg/kg, route oral; settings: Sprague-Dawley, rat, in vivo, po
[13] = Oral bioavailability in rat (Sprague-Dawley) (male) (dose 5.2 mg/kg p.o.); type: ADME, organism-based; settings: in vivo
Rattus norvegicus [14] = test: (§2) Apparent volume of distribution was obtained after intravenous administration of 2.8 mg/kg of drug in male Dawley rats; type: ADME, organism-based; set-up: dose 2.8 mg/kg, route intravenous; settings: in vivo
Rattus norvegicus [15] = test: (§3) Total plasma clearance value was obtained after intravenous administration of […] mg/kg of drug in male Dawley rats; type: ADME, organism-based; settings: in vivo, 2.8 mg/kg
[16] = Apparent volume of distribution was obtained after intravenous administration of 4.9 mg/kg of drug in male Beagle dogs; type: ADME, organism-based, Canis lupus familiaris; set-up: dose 4.9 mg/kg, route intravenous; settings: dog, in vivo, read-out: Vss
[17] = Half-life was measured after intravenous administration of 4.9 mg/kg of drug in male Beagle dogs; type: ADME, organism-based, Canis lupus familiaris; set-up: dose 4.9 mg/kg, route intravenous; settings: dog, in vivo
[18] = Total plasma clearance value was obtained after intravenous administration of 2.5 mg/kg of drug in male Dawley rats; type: ADME, organism-based; set-up: dose 2.5 mg/kg, route intravenous; settings: Sprague-Dawley, rat
[19] = Oral bioavailability in dog (Beagle) (male) (dose 10 mg/kg p.o.); type: ADME, organism-based, Canis lupus familiaris; settings: in vivo
Summary of the method: (§4)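 Male beagle dogs received a 10 mg/kg oral dose. tmax is reported as a range. Bioavailability was calculated as %F = (AUCpo/AUCiv) × (doseiv/dosepo) against a separate iv study. Values are mean ± SD, n = 3.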

[20] = Maximum time taken by the drug to reach peak concentration after peroral administration of 10 mg/kg of drug male in male Beagle dogs; type: ADME, organism-based, Canis lupus familiaris; set-up: dose 10 mg/kg, route oral; settings: dog, in vivo, po; summary of the method: as §4
[21] = Total plasma clearance value was obtained after intravenous administration of 4.9 mg/kg of drug in male Beagle dogs; type: ADME, organism-based, Canis lupus familiaris; set-up: dose 4.9 mg/kg, route intravenous; settings: dog
[22] = Oral bioavailability in rat (Sprague-Dawley) (male) (dose 5.1 mg/kg p.o.); type: ADME, organism-based; settings: in vivo
[23] = Maximum concentration was measured after peroral administration of 5.1 mg/kg of drug in male Dawley rats; type: ADME, organism-based; set-up: dose 5.1 mg/kg, route oral; settings: Sprague-Dawley, rat, in vivo, po
[24] = Maximum time taken by the drug to reach peak concentration after peroral administration of 5.1 mg/kg of drug male in Dawley rats; type: ADME, organism-based; set-up: dose 5.1 mg/kg, route oral; settings: Sprague-Dawley, rat, in vivo, po
[25] = Half-life was measured after intravenous administration of 2.5 mg/kg of drug in male Dawley rats; type: ADME, organism-based; set-up: dose 2.5 mg/kg, route intravenous; settings: Sprague-Dawley, rat, in vivo
[26] = as §1; type: ADME, organism-based; settings: male, Sprague-Dawley, rat, in vivo, 2.8 mg/kg
[27] = Maximum time taken by the drug to reach peak concentration after peroral administration of 5.1 mg/kg of drug in male Dawley rats; type: ADME, organism-based; set-up: dose 5.1 mg/kg, route oral; settings: Sprague-Dawley, rat, in vivo, po
[28] = as §2; type: ADME, organism-based; set-up: dose 2.8 mg/kg, route intravenous; settings: male, Sprague-Dawley, rat, in vivo, read-out: Vss
[29] = as §3; type: ADME, organism-based; settings: male, Sprague-Dawley, rat, plasma, 2.8 mg/kg
[30] = Total plasma clearance value was obtained after intravenous administration of 2.6 mg/kg of drug in male Dawley rats; type: ADME, organism-based; set-up: dose 2.6 mg/kg, route intravenous; settings: Sprague-Dawley, rat
[31] = Apparent volume of distribution was obtained after intravenous administration of 2.6 mg/kg of drug in male Dawley rats; type: ADME, organism-based; set-up: dose 2.6 mg/kg, route intravenous; settings: Sprague-Dawley, rat, in vivo, read-out: Vss
[32] = Half-life was measured after intravenous administration of 2.6 mg/kg of drug in male Dawley rats; type: ADME, organism-based; set-up: dose 2.6 mg/kg, route intravenous; settings: Sprague-Dawley, rat, in vivo
[33] = Half-life was measured after intravenous administration of 2.7 mg/kg of drug in male Dawley rats; type: ADME, organism-based; set-up: dose 2.7 mg/kg, route intravenous; settings: Sprague-Dawley, rat, in vivo
[34] = Apparent volume of distribution was obtained after intravenous administration of 1.8 mg/kg of drug in male Beagle dogs; type: ADME, organism-based, Canis lupus familiaris; set-up: dose 1.8 mg/kg, route intravenous; settings: dog, in vivo, read-out: Vss
[35] = Total plasma clearance value was obtained after intravenous administration of 1.8 mg/kg of drug in male Beagle dogs; type: ADME, organism-based, Canis lupus familiaris; set-up: dose 1.8 mg/kg, route intravenous; settings: dog
[36] = Apparent volume of distribution was obtained after intravenous administration of 2.7 mg/kg of drug in male Dawley rats; type: ADME, organism-based; set-up: dose 2.7 mg/kg, route intravenous; settings: Sprague-Dawley, rat, in vivo, read-out: Vss
[37] = Half-life was measured after intravenous administration of 1.8 mg/kg of drug in male Beagle dogs; type: ADME, organism-based, Canis lupus familiaris; set-up: dose 1.8 mg/kg, route intravenous; settings: dog, in vivo
[38] = Maximum concentration was measured after peroral administration of 10 mg/kg of drug in male Beagle dogs; type: ADME, organism-based, Canis lupus familiaris; set-up: dose 10 mg/kg, route oral; settings: dog, in vivo, po; summary of the method: as §4
[39] = Maximum time taken by the drug to reach peak concentration after peroral administration of 5.2 mg/kg of drug male in Dawley rats; type: ADME, organism-based; set-up: dose 5.2 mg/kg, route oral; settings: Sprague-Dawley, rat, in vivo, po
[40] = Total plasma clearance value was obtained after intravenous administration of 2.7 mg/kg of drug in male Dawley rats; type: ADME, organism-based; set-up: dose 2.7 mg/kg, route intravenous; settings: Sprague-Dawley, rat

SMILES | bioavailability [2] | Cmax [5] | EC50 [6] | CC50 [7] | Tmax [8] | Cmax [9] | Ki [11] | bioavailability [13] | bioavailability [19] | Tmax [20] | bioavailability [22] | Cmax [23] | other results
N#Cc1ccc(S(=O)(=O)Nc2cccc([C@@H](c3c(O)oc4c(c3=O)CCCCCC4)C3CC3)c2)cc1 | 42% | 19 µM | 1.2 µM | > 30 µM | 30 min |  |  |  |  |  |  |  | Vd [1]: 0.12 L/kg; half-life [3]: 372 min; clearance [4]: 0.817 mL/min/kg
O=c1c2c(oc(O)c1[C@@H](c1cccc(NS(=O)(=O)c3ccc(F)cc3)c1)C1CC1)CCCCCC2 |  |  | > 10 µM | > 30 µM |  | 24 µM | 0.0021 µM | 53% |  |  |  |  | T1/2 (Rattus norvegicus [10]): 360 min; Tmax [12]: 15 min; Vss (Rattus norvegicus [14]): 0.15 L/kg; CL (Rattus norvegicus [15]): 0.067 mL/min/kg
N#Cc1ccc(S(=O)(=O)Nc2cccc(C(c3c(O)c4c(oc3=O)CCCCCC4)C3CC3)c2)cc1 (stereo unspecified) |  |  | 1.3 µM | 90 µM |  |  |  |  | 77% | 30 min | 42% | 24 µM | Vd [16]: 0.085 L/kg; half-life [17]: 378 min; clearance [18]: 1.25 mL/min/kg; clearance [21]: 0.733 mL/min/kg; Tmax [24]: 15 min; half-life [25]: 180 min
O=c1c2c(oc(O)c1[C@H](c1cccc(NS(=O)(=O)c3ccc(F)cc3)c1)C1CC1)CCCCCC2 |  |  | 0.8 µM | > 30 µM |  |  | 0.0014 µM |  |  |  | 58% | 10 µM | half-life [26]: 132 min; Tmax [27]: 15 min; Vd [28]: 0.13 L/kg; clearance [29]: 1.92 mL/min/kg
N#Cc1ccc(S(=O)(=O)Nc2cccc([C@H](c3c(O)oc4c(c3=O)CCCCCC4)C3CC3)c2)cc1 | 31% | 13 µM | 8.3 µM | > 30 µM | 15 min |  |  |  |  |  |  |  | clearance [30]: 0.933 mL/min/kg; Vd [31]: 0.15 L/kg; half-life [32]: 450 min
O=c1c2c(oc(O)c1C(c1cccc(NS(=O)(=O)c3ccc(F)cc3)c1)C1CC1)CCCCCC2 (stereo unspecified) |  |  | 2 µM | 68 µM |  | 31 µM | 0.0031 µM | 50% | 107% | 30 min |  |  | half-life [33]: 372 min; Vd [34]: 0.08 L/kg; clearance [35]: 3.17 mL/min/kg; Vd [36]: 0.16 L/kg; half-life [37]: 34.2 min; Cmax [38]: 61 µM; Tmax [39]: 15 min; clearance [40]: 0.717 mL/min/kg
